Data set [1] deals with SK-BR-3. Nature of the data set: Cytotoxicity against human SK-BR-3 cells after 72 hrs by SRB assay. Type of data set: functional. As to conditions: SK-BR-3, 72 h, read-out: ED50 (the source's name). The essentials: (§1)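 Cells grown in RPMI-1640 with 10% FBS, penicillin, streptomycin and amphotericin B at 37 °C, 5% CO2, then trypsinized and seeded in 96-well plates. Compounds were added from DMSO-diluted stock and incubated 72 h after attachment. Cells were TCA-fixed, stained with 0.4% SRB and read at 515 nm. ED50 is the concentration halving net protein increase, averaged from at least two independent determinations with SEM.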
On the technique in general: The SRB assay estimates cell density from bound dye.

In data set [2] the test system is ZR-75-1. Nature of the data set: Cytotoxicity against human ZR-75-1 after 72 hrs by SRB assay. The format is functional. As to conditions: ZR-75-1, 72 h, read-out: ED50 (the source's name). In short, it runs like this:
as §1

A short description of data set [3]: Cytotoxicity against human vincristine-resistant KBVIN after 72 hrs by SRB assay. As to conditions: read-out: ED50 (the source's name). Type of data set: functional. In short, it runs like this: as §1
Another data set concerns MDA-MB-231. Nature of the data set: Cytotoxicity against human MDA-MB-231 after 72 hrs by SRB assay. Type of data set: functional. As to conditions: MDA-MB-231, 72 h, read-out: ED50 (the source's name). The essentials:
as §1

In the next data set the test system is DU-145. Nature of the data set: Cytotoxicity against human DU145 after 72 hrs by SRB assay. The format is functional. As to conditions: DU-145, 72 h, read-out: ED50 (the source's name).
In the next data set the test system is A549. Put plainly: Cytotoxicity against human A549 after 72 hrs by SRB assay. Type of data set: functional. As to conditions: A549, 72 h, read-out: ED50 (the source's name). In short, it runs like this: as §1
The test system of another data set is KB. Put plainly: Cytotoxicity against human KB after 72 hrs by SRB assay. The format is functional. As to conditions: read-out: ED50 (the source's name). In short, it runs like this:
as §1

In data set [4] the test system is SK-BR-3. Put plainly: Selectivity ratio of ED50 for human A549 cell to ED50 for human SK-BR-3 cells. Type of data set: functional. In short, it runs like this:
(§2)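 Ratio of the ED50 in the stated line to the ED50 in SK-BR-3. Each ED50 came from the 72 h SRB protein-stain assay in RPMI-1640/10% FBS-grown cells, as the concentration halving net protein increase, averaged over at least two independent determinations.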

Data set [5] deals with SK-BR-3. Put plainly: Selectivity ratio of ED50 for human vincristine-resistant KBVIN cell to ED50 for human SK-BR-3 cells. The format is functional. In short, it runs like this:
as §2

Data set [6] has as its system SK-BR-3. Put plainly: Selectivity ratio of ED50 for human MDA-MB-231 cell to ED50 for human SK-BR-3 cells. The format is functional. The essentials:
as §2

Data set [7] in a line: Cytotoxicity against human MCF10A after 72 hrs by MTT assay. Type of data set: cell-based, MCF-10A. As to conditions: MCF10A cells, read-out: ED50. The essentials:
(§3)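 MTT read-out: 5000 cells/well were seeded in 96-well plates in recommended growth medium and incubated overnight. Drug in DMSO was added, with 72 h at 37 °C in 5% CO2. MTT reagent was then added for 2 h, and formazan was read as optical density at 570. Data are mean and SD of replicates from a single experiment.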
In general terms: Formazan colour is commonly taken as a measure of viable cells.

Data set [8] deals with ZR-75-1. Nature of the data set: Selectivity ratio of ED50 for human ZR-75-1 cell to ED50 for human SK-BR-3 cells. Type of data set: functional. The essentials:
as §2

Data set [9] has as its system SK-BR-3. Nature of the data set: Selectivity ratio of ED50 for human DU145 cell to ED50 for human SK-BR-3 cells. Type of data set: functional.
Data set [10] is described as follows: Cytotoxicity against human 184A1 after 72 hrs by MTT assay. Type of data set: cell-based. As to conditions: 184A1 cells, read-out: ED50. The essentials: as §3
In data set [11] the test system is SK-BR-3. Nature of the data set: Cytotoxicity against human SK-BR-3 cells after 72 hrs by MTT assay. Type of data set: functional. As to conditions: SK-BR-3, 72 h, read-out: ED50 (the source's name). In short, it runs like this: as §3
Data set [12] relates to SK-BR-3. Nature of the data set: Selectivity ratio of ED50 for human KB cell to ED50 for human SK-BR-3 cells. The format is functional. In short, it runs like this: as §2

`COc1ccc(-c2cc3occ(C)c3c(=O)o2)cc1OC`: the EC50 in the data set with SK-BR-3 [1] is more than 69.9 µM.
The same measure, in the same setting: the same measure for `Cc1cc(C)cc(-c2cc3occ(C)c3c(=O)o2)c1`: 22.4 µM; for `COc1ccc(-c2cc3occ(C)c3c(=O)o2)cc1`: more than 78.1 µM.
Still for that read-out and setting: the result for `Cc1coc2cc(-c3ccc(F)cc3)oc(=O)c12` reads 19.3 µM.
As to `Cc1cccc2c1ccc1c3occ(C)c3c(=O)oc21`, the EC50 with ZR-75-1 [2] is 0.9 µM; with SK-BR-3 [1], 0.95 µM; in data set [3] it was more than 75.8 µM.
On to `CCOc1cccc(-c2cc3occ(C)c3c(=O)o2)c1`, for which the EC50 in the data set on MDA-MB-231 is more than 37 µM; in the data set with ZR-75-1 [2], 2.2 µM; in the data set with DU-145 it was 74.1 µM; in the data set with SK-BR-3 [1], 0.67 µM; in the data set with A549 it was 57.8 µM; in data set [3], more than 74.1 µM. For the same molecule, the EC50 in the data set with KB amounted to 64.4 µM.
Turning to `COc1cccc(-c2cc3occ(C)c3c(=O)o2)c1OC`, the EC50 in the data set on SK-BR-3 [1] turned out to be 65 µM.
Same read-out and setting: the same measure for `Cc1coc2cc(-c3ccc(O)cc3)oc(=O)c12`: 36 µM.
In the case of `Cc1coc2cc(-c3cccc(O)c3)oc(=O)c12`, the EC50 with MDA-MB-231 is more than 41.3 µM; with ZR-75-1 [2], 0.9 µM; in the data set with DU-145 it was 82.6 µM; with SK-BR-3 [1], 1.61 µM; in the data set with A549, 68.6 µM; in data set [3], 60.3 µM. For the same molecule, in the data set with KB, the EC50 came out at 65.3 µM.
`Cc1coc2cc(-c3cccc(F)c3)oc(=O)c12`: in the data set on SK-BR-3 [1], the EC50 turned out to be 20.5 µM.
Still for that read-out and setting: the same measure for `Cc1ccc(-c2cc3occ(C)c3c(=O)o2)cc1`: more than 83.3 µM.
On the same count and under the same terms, the result for `Cc1ccc(-c2cc3occ(C)c3c(=O)o2)cc1C` reads 14.6 µM.
As for `COc1cccc(-c2cc3occ(C)c3c(=O)o2)c1`, the EC50 in the data set on MDA-MB-231 was more than 39.1 µM; in the data set with ZR-75-1 [2], 5.5 µM; in the data set with DU-145, more than 78.1 µM; in the data set on SK-BR-3 [1], 2.58 µM; in the data set with A549, 58.2 µM; in data set [3] it was 71.1 µM.
Take `COc1cc(OC)cc(-c2cc3oc(C)c(C)c3c(=O)o2)c1`: in the data set with SK-BR-3 [1], the EC50 was more than 66.7 µM.
`COc1cc(OC)cc(-c2cc3occ(C)c3c(=O)o2)c1`: the “Ratio ED50” value in the data set with SK-BR-3 [4], in the data set with SK-BR-3 [5], in the data set with SK-BR-3 [6], in the data set with ZR-75-1 [8], with SK-BR-3 [9] and in the data set with SK-BR-3 [12] was 100 each time. The EC50 in the data set with MDA-MB-231 is more than 69.9 µM; in the data set with ZR-75-1 [2], 30.8 µM; in the data set with DU-145, 65.4 µM; in the data set on SK-BR-3 [1], 0.28 µM; with A549 it was more than 69.9 µM; in data set [3], more than 69.9 µM. Besides, the EC50 in the data set on SK-BR-3 [11] came to 1000 nM. The results for the CC50 at 72 h in data set [7] and in [10] were more than 35 µM and 16.8 µM, respectively.
On to `Cc1coc2cc(-c3ccc(O)c(O)c3)oc(=O)c12`, for which the EC50 with MDA-MB-231 worked out at 22.9 µM; in the data set with ZR-75-1 [2], 1.2 µM; in the data set with DU-145, 25.6 µM; in the data set with SK-BR-3 [1] it was 0.47 µM; in the data set with A549 it was 19.4 µM; in [3] it was 23.3 µM. Further, in the data set with KB, the EC50 came out at 20.2 µM.
With `CCc1coc2cc(-c3cc(OC)cc(OC)c3)oc(=O)c12`, in the data set on SK-BR-3 [1], the EC50 worked out at 55.6 µM.
Same read-out and setting: the same measure for `Cc1coc2cc(-c3cccc(O)c3O)oc(=O)c12`: 34.1 µM.
In the case of `COc1cc(-c2cc3occ(C)c3c(=O)o2)cc(OC)c1OC`, the “Ratio ED50” value in the data set with SK-BR-3 [4] came to 100; in the data set on SK-BR-3 [5], 100; with SK-BR-3 [6], 100; with ZR-75-1 [8], 66; in the data set with SK-BR-3 [9], 100; in the data set with SK-BR-3 [12] it was 100. Moreover, the EC50 with MDA-MB-231 is more than 31.6 µM; with ZR-75-1 [2] it was 29.1 µM; with DU-145, more than 63.3 µM; in the data set on SK-BR-3 [1], 0.44 µM; in the data set with A549, 63.3 µM; in [3] it was more than 63.3 µM.
Regarding `Cc1coc2cc(-c3cc(O)cc(O)c3)oc(=O)c12`, in the data set on SK-BR-3 [1], the EC50 was determined as 38.4 µM.
Still for that read-out and setting: the same measure for `Cc1coc2cc(-c3ccccc3)oc(=O)c12`: 15.5 µM; for `COc1cc(OC)cc(-c2cc3occ(C)c3c(=S)o2)c1`: more than 66.2 µM.
For `Cc1cccc(-c2cc3occ(C)c3c(=O)o2)c1`, the EC50 was more than 83.3 µM in the data set with MDA-MB-231; 6.3 µM in the data set on ZR-75-1 [2]; 24.6 µM in the data set with DU-145; 1.5 µM in the data set with SK-BR-3 [1]; 53.8 µM in the data set on A549; 40 µM in [3]. Further, in the data set with KB, the EC50 came to 43.8 µM.
